Key:
Format in all cases: ADME, organism-based
[1] = system: Hippocampus; assay: Drug uptake in Sprague-Dawley rat hippocampus at 12.2 MBq, iv after 60 mins by autoradiography; details: in vivo, 1 h
How it was run: (§1)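 [¹⁸F]-labelled tracer (0.2 mL, 12.2 MBq) given intravenously to conscious Sprague-Dawley rats (n = 3). Each rat was killed by cervical dislocation 60 min after injection. The brain was removed and frozen in liquid nitrogen, and 20 μm coronal sections were cut on a cryostat for ex vivo autoradiography of regional radioactivity.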

[2] = system: Cortex; assay: Drug uptake in Sprague-Dawley rat temporal cortex auditory area at 12.2 MBq, iv after 60 mins by autoradiography; details: in vivo, 1 h; how it was run: as §1
[3] = Metabolic stability in ICR mouse liver at 18.5 MBq, iv after 30 mins by HPLC analysis; details: read-out: Stability
How it was run: (§2)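 Male ICR mice given radiotracer iv (18.5 MBq, 0.2 mL), killed at 30 min. Brain and liver were homogenized in ice-cold PBS (0.01 M, pH 7.4) and extracted with ice-cold MeCN. Supernatants were filtered, concentrated and analysed by radio-HPLC on a C18 column, acetonitrile/water with 0.1% TFA (45:55), 1 mL/min.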

[4] = system: Brain; assay: Metabolic stability in ICR mouse brain at 18.5 MBq, iv after 30 mins by HPLC analysis; details: in vivo, 0.5 h; how it was run: as §2
[5] = system: Rattus norvegicus; assay: Biodistribution in Sprague-Dawley rat olfactory bulb at 23 MBq, iv after 60 mins by microPET imaging/CT study in presence of haloperidol; details: in vivo, 1 h
How it was run: (§3)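 Sprague-Dawley rats under isoflurane (1.5–2.5%) in oxygen received 23 MBq radiotracer (0.2 mL saline) via tail vein. Blocking animals were pre-injected with haloperidol (0.2 mL, 1 mg/kg) 5 min before the tracer. MicroPET emission was acquired for 30 min starting 60 min post-injection, followed by a 5 min CT scan; images were summed over 60–90 min.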

[6] = system: Rattus norvegicus; assay: Biodistribution in Sprague-Dawley rat pontine reticular nucleus at 23 MBq, iv after 60 mins by microPET imaging/CT study in presence of haloperidol; details: in vivo, 1 h; how it was run: as §3
[7] = system: Cortex; assay: Biodistribution in Sprague-Dawley rat cortex at 23 MBq, iv after 60 mins by microPET imaging/CT study in presence of haloperidol; details: in vivo, 1 h; how it was run: as §3
[8] = system: Thalamus; assay: Biodistribution in Sprague-Dawley rat thalamus at 23 MBq, iv after 60 mins by microPET imaging/CT study in presence of haloperidol; details: in vivo, 1 h; how it was run: as §3
[9] = system: Midbrain; assay: Biodistribution in Sprague-Dawley rat midbrain at 23 MBq, iv after 60 mins by microPET imaging/CT study in presence of haloperidol; details: in vivo, 1 h; how it was run: as §3
[10] = system: Rattus norvegicus; assay: Biodistribution in Sprague-Dawley rat olfactory bulb at 23 MBq, iv after 60 mins by microPET imaging/CT study; details: in vivo, 1 h; how it was run: as §3
[11] = system: Cortex; assay: Biodistribution in Sprague-Dawley rat cortex at 23 MBq, iv after 60 mins by microPET imaging/CT study; details: in vivo, 1 h; how it was run: as §3
[12] = system: Rattus norvegicus; assay: Biodistribution in Sprague-Dawley rat pontine reticular nucleus at 23 MBq, iv after 60 mins by microPET imaging/CT study; details: in vivo, 1 h; how it was run: as §3
[13] = system: Hypothalamus; assay: Biodistribution in Sprague-Dawley rat hypothalamus at 23 MBq, iv after 60 mins by microPET imaging/CT study; details: in vivo, 1 h; how it was run: as §3
[14] = system: Midbrain; assay: Biodistribution in Sprague-Dawley rat midbrain at 23 MBq, iv after 60 mins by microPET imaging/CT study; details: in vivo, 1 h; how it was run: as §3
[15] = system: Nucleic Acid; assay: Ratio of drug uptake in Sprague-Dawley rat hippocampus to cerebellum at 12.2 MBq, iv after 60 mins by autoradiography; details: in vivo, 1 h
[16] = system: Nucleic Acid; assay: Ratio of drug uptake in Sprague-Dawley rat interior coliculus to cerebellum at 12.2 MBq, iv after 60 mins by autoradiography; details: in vivo, 1 h
[17] = system: Nucleic Acid; assay: Ratio of drug uptake in Sprague-Dawley rat thalamus to cerebellum at 12.2 MBq, iv after 60 mins by autoradiography; details: in vivo, 1 h
[18] = system: Nucleic Acid; assay: Ratio of drug uptake in Sprague-Dawley rat frontal cortex to cerebellum at 12.2 MBq, iv after 60 mins by autoradiography; details: in vivo, 1 h
[19] = system: Nucleic Acid; assay: Ratio of drug uptake in Sprague-Dawley rat temporal cortex auditory area to cerebellum at 12.2 MBq, iv after 60 mins by autoradiography; details: in vivo, 1 h
[20] = Drug uptake in Sprague-Dawley rat vermian lobule at 12.2 MBq, iv after 60 mins by autoradiography; details: in vivo, 1 h; how it was run: as §1
[21] = Drug uptake in Sprague-Dawley rat lateral ventricle at 12.2 MBq, iv after 60 mins by autoradiography; details: in vivo, 1 h; how it was run: as §1
[22] = system: Thalamus; assay: Drug uptake in Sprague-Dawley rat thalamus at 12.2 MBq, iv after 60 mins by autoradiography; details: in vivo, 1 h; how it was run: as §1
[23] = system: Hypothalamus; assay: Drug uptake in Sprague-Dawley rat hypothalamus at 12.2 MBq, iv after 60 mins by autoradiography; details: in vivo, 1 h; how it was run: as §1
[24] = system: Cortex; assay: Drug uptake in Sprague-Dawley rat visual cortex at 12.2 MBq, iv after 60 mins by autoradiography; details: in vivo, 1 h; how it was run: as §1
[25] = system: Cortex; assay: Drug uptake in Sprague-Dawley rat cortex at 12.2 MBq, iv after 60 mins by autoradiography; details: in vivo, 1 h; how it was run: as §1
[26] = system: Brain; assay: Biodistribution in ICR mouse brain assessed as reduction in radiotracer uptake at 370 kBq, iv after 60 minutes by gamma-counting analysis in presence of haloperidol; details: in vivo, 1 h
How it was run: (§4)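 Male ICR mice got saline or a blocker (haloperidol, (S)-(−)-raclopride, fluvoxamine or tamoxifen; 0.1 mL, 2.2 μmol/kg) via tail vein 5 min before 370 kBq tracer iv. Brain was γ-counted at 60 min and compared with saline controls by two-tailed Student's t test, p ≤ 0.05.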

[27] = system: Brain; assay: Biodistribution in ICR mouse brain assessed as reduction in radiotracer uptake at 370 kBq, iv after 60 minutes by gamma-counting analysis in presence of fluvoxamine; details: in vivo, 1 h; how it was run: as §4
[28] = system: Brain; assay: Biodistribution in ICR mouse brain assessed as reduction in radiotracer uptake at 370 kBq, iv after 60 minutes by gamma-counting analysis in presence of tamoxifen; details: in vivo, 1 h; how it was run: as §4
[29] = system: Blood; assay: Biodistribution in ICR mouse blood assessed as radiotracer accumulation at 370 kBq, iv after 60 minutes by gamma-counting analysis in presence of SA4503; details: in vivo, 1 h
How it was run: (§5)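 Male ICR mice got saline or SA4503 (0.1 mL; 2, 5, 10 or 2.2 μmol/kg) via tail vein 5 min before 370 kBq tracer (0.1 mL) iv. They were decapitated at 60 min and tissues γ-counted. Percent change was taken against saline controls, with two-tailed Student's t test, p ≤ 0.05.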

[30] = system: Kidney; assay: Biodistribution in ICR mouse kidney assessed as reduction in radiotracer uptake at 370 kBq, iv after 60 minutes by gamma-counting analysis in presence of SA4503 relative to control; design: scale not given: the % may be the effect or the level left; details: in vivo, 1 h; how it was run: as §5
[31] = system: Heart; assay: Biodistribution in ICR mouse heart assessed as reduction in radiotracer uptake at 370 kBq, iv after 60 minutes by gamma-counting analysis in presence of SA4503 relative to control; design: scale not given: the % may be the effect or the level left; details: in vivo, 1 h; how it was run: as §5
[32] = system: Brain; assay: Biodistribution in ICR mouse brain assessed as reduction in radiotracer uptake at 370 kBq, iv after 60 minutes by gamma-counting analysis in presence of SA4503 relative to control; design: scale not given: the % may be the effect or the level left; details: in vivo, 1 h; how it was run: as §5

[18F]CCOc1ccc(CN2CCC3(CC2)OCc2ccccc23)cc1
Drug uptake [1]: Active | Drug uptake [2]: Active | remaining at 0.5 h [3]: 40.3% | Stability [4]: Stable | Drug uptake [5]: Active | Drug uptake [6]: Active | Drug uptake [7]: Active | Drug uptake [8]: Active | Drug uptake [9]: Active | Drug uptake [10]: Active | Drug uptake [11]: Active | Drug uptake [12]: Active | Drug uptake [13]: Active | Drug uptake [14]: Active | Ratio [15]: 1.22 | Ratio [16]: 1.3 | Ratio [17]: 1.38 | Ratio [18]: 1.5 | Ratio [19]: 1.9 | Drug uptake [20]: Active | Drug uptake [21]: Active | Drug uptake [22]: Active | Drug uptake [23]: Active | Drug uptake [24]: Active | Drug uptake [25]: Active | Drug uptake [26]: Active | Drug uptake [27]: Active | Drug uptake [28]: Active | Drug uptake [29]: Active | Activity [30]: 57% | Activity [31]: 60% | Activity [32]: 46%

Source: ChEMBL document CHEMBL2346503, “Synthesis and evaluation of novel (18)F-labeled spirocyclic piperidine derivatives as σ1 receptor ligands for positron emission tomography imaging” (J Med Chem, 2013)
